According to ChEMBL document CHEMBL4145632, “Selective Irreversible Inhibitors of the Wnt-Deacylating Enzyme NOTUM Developed by Activity-Based Protein Profiling” (ACS Med Chem Lett, 2018):
pIC50: −log10 of the molar value. The source made the active and inactive calls. No cut-off for these calls is given here.

Key:
Type in all cases: cell-based
[1] = target: T1, Palmitoleoyl-protein carboxylesterase NOTUM (Homo sapiens, UniProt Q6P988); assay: Inhibition of NOTUM in human SW620 cells conditioned medium at 0.01 to 1 uM measured after 30 mins by rhodamine-azide reporter tagged based SDS-PAGE fluorescence analysis; conditions: 0.5 h
T1 sequence (Q6P988 whole entry): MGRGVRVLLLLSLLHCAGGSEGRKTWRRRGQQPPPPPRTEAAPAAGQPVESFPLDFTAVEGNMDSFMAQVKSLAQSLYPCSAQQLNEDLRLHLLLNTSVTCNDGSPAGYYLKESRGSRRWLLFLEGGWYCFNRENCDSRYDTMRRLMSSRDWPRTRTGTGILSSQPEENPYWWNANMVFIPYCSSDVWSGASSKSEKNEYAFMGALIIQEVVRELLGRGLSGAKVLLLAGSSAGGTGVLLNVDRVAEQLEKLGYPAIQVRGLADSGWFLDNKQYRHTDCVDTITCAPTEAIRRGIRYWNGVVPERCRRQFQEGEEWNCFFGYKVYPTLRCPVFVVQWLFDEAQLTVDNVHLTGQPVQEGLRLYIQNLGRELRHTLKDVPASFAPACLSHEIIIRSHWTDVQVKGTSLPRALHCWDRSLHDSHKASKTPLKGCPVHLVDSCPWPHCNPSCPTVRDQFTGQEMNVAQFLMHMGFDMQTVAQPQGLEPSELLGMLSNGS
How it was run: (§1)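 Alkyne probe analogue was added to SW620 conditioned medium or cellular lysate for 30 min at 37 °C. Samples were clicked to a rhodamine-azide tag by copper-mediated azide–alkyne cycloaddition, then read by SDS-PAGE and in-gel fluorescence.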

[2] = target: T1, Palmitoleoyl-protein carboxylesterase NOTUM; assay: Inhibition of rhodamine-tagged FP probe binding to NOTUM in human SW620 cells conditioned medium at 0.01 to 1 uM pretreated for 30 mins followed by rhodamine-tagged FP probe addition and measured after 30 mins by SDS-PAGE fluorescence analysis; conditions: 0.5 h
[3] = target: T2, Monoacylglycerol lipase ABHD6 (Homo sapiens) (UniProt Q9BV23); assay: Inhibition of rhodamine-tagged FP probe binding to ABHD6 in human SW620 cells at 0.1 uM pretreated for 30 mins followed by rhodamine-tagged FP probe addition and measured after 30 mins by SDS-PAGE fluorescence analysis
T2 sequence (whole entry): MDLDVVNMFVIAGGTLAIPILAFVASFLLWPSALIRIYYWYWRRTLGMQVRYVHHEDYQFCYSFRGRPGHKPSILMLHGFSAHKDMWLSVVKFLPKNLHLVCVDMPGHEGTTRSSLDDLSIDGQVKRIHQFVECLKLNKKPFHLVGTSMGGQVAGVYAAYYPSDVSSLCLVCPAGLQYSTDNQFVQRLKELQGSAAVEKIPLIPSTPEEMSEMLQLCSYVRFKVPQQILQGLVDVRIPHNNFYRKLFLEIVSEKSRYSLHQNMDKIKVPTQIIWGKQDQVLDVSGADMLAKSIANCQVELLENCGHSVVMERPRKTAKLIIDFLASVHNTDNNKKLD

[4] = target: T2, Monoacylglycerol lipase ABHD6 (Homo sapiens); assay: Inhibition of ABHD6 in human SW620 cells at 0.1 uM after 30 mins by rhodamine-azide reporter tagged based SDS-PAGE fluorescence analysis; how it was run: as §1
[5] = target: T3, Palmitoyl-protein thioesterase 1 (Homo sapiens) (UniProt P50897); assay: Inhibition of ABC45 probe binding to PPT1 in human SW620 cells at 0.1 to 10 uM pretreated for 2 hrs followed by ABC45 probe addition and measured after 30 mins by rhodamine-azide reporter tagged based SDS-PAGE fluorescence analysis
T3 sequence (whole entry): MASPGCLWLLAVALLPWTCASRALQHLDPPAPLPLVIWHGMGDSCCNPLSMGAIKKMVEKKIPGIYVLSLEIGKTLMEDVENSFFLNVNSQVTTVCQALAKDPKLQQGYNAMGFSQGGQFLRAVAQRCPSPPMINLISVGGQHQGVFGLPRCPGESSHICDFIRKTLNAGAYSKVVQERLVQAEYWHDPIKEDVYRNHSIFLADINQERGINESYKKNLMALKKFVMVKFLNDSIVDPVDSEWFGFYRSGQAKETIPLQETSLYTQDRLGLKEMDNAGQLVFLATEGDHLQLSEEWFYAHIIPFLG
How it was run: (§2)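 SW620 cells were treated in situ with compound at the stated concentrations for 2 h at 37 °C. Soluble and membrane proteomes were then labeled with the PPT1-directed probe ABC45 or FP-Rh. Competition was read by SDS-PAGE and in-gel fluorescence scanning.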

[6] = target: T2, Monoacylglycerol lipase ABHD6 (Homo sapiens); assay: Inhibition of ABHD6 in human SW620 cells at 10 uM after 2 hrs by FP-biotin probe based LC-MS analysis
[7] = target: T1, Palmitoleoyl-protein carboxylesterase NOTUM; assay: Inhibition of rhodamine-tagged FP probe binding to NOTUM in human SW620 cells conditioned media pretreated for 30 mins followed by rhodamine-tagged FP probe addition and measured after 30 mins by SDS-PAGE fluorescence analysis
[8] = target: T1, Palmitoleoyl-protein carboxylesterase NOTUM; assay: Inhibition of NOTUM in human SW620 cells conditioned medium assessed as preservation of Wnt3A activity pretreated for 1 hr followed by Wnt3A producing L-cell addition for 2 hrs and subsequent […]-STF cell addition and measured after 24 hrs by luciferase reporter gene assay
[9] = target: T1, Palmitoleoyl-protein carboxylesterase NOTUM; assay: Inhibition of NOTUM in human SW620 cells conditioned medium at 10 uM after 1 hr by FP-biotin probe based LC-MS analysis relative to control
How it was run: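 SW620 conditioned medium was treated with compound (0.5 or 10 μM) or DMSO for 1 h at 37 °C. Peptides were labeled with light (compound) or heavy (DMSO) formaldehyde, combined and analyzed by MS. Values are light/heavy median peptide ratios from two independent experiments, ±SEM.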

[10] = target: T1, Palmitoleoyl-protein carboxylesterase NOTUM; assay: Inhibition of rhodamine-tagged FP probe binding to NOTUM in human SW620 cells conditioned media at 0.1 to 3 uM pretreated for 30 mins followed by rhodamine-tagged FP probe addition and measured after 30 mins by SDS-PAGE fluorescence analysis; conditions: 0.5 h
[11] = target: T2, Monoacylglycerol lipase ABHD6 (Homo sapiens); assay: Inhibition of rhodamine-tagged FP probe binding to ABHD6 in human SW620 cells at 0.1 to 10 uM pretreated for 2 hrs followed by rhodamine-tagged FP probe addition and measured after 30 mins by SDS-PAGE fluorescence analysis; how it was run: as §2
[12] = target: T1, Palmitoleoyl-protein carboxylesterase NOTUM; assay: Inhibition of rhodamine-tagged FP probe binding to recombinant human C-terminal FLAG-tagged NOTUM expressed in HEK293T cells pretreated for 30 mins followed by rhodamine-tagged FP probe addition and measured after 30 mins by SDS-PAGE fluorescence analysis

inhibition [5]	pIC50 [7]	inhibition (INH) [10]	Structure (SMILES)	also measured
			C#CCN1CCN(C(=O)ON2C(=O)C3CN(Cc4ccc(Cl)cc4)CCN3C2=O)c2ccccc21 (centres undefined)	inhibition (INH) [1]: Active; inhibition (INH) [2]: Active; inhibition [3]: inactive; inhibition [4]: inactive
inactive			O=C1C2CN(Cc3ccc(Cl)cc3)CCN2C(=O)N1OC(=O)N1CCOc2ccccc21 (centres undefined)	
Active	6.54	Active	COc1ccc(N2CCN(C(=O)ON3C(=O)C4CN(Cc5ccc(Cl)cc5)CCN4C3=O)CC2)cc1 (centres undefined)	inhibition [11]: Active
	6.70	Active	COc1ccc(N2CCN(C(=O)ON3C(=O)C4CN(Cc5ccccc5Cl)CCN4C3=O)CC2)cc1 (centres undefined)	
inactive			O=C1C2CN(Cc3ccc(Oc4ccccc4)nc3)CCN2C(=O)N1OC(=O)N1CCOc2ccccc21 (centres undefined)	pIC50 [12]: 5.82
	< 5.00	Not Active	COc1ccc(N2CCN(C(=O)ON3C(=O)C4CN(Cc5cccc(Cl)c5)CCN4C3=O)CC2)cc1 (centres undefined)	

Structure (SMILES)	inhibition [5]	pIC50 [7]	inhibition (INH) [10]	also measured
O=C(c1ccc(Cl)cc1)N1CCN2C(=O)N(OC(=O)N3CCOc4ccccc43)C(=O)C2C1 (centres undefined)		< 5.00		inhibition [6]: Active; pIC50 [8]: < 5.30; inhibition (INH) [9]: Not Active
